The values that follow come from ChEMBL document CHEMBL1134785, “Synthesis and biological evaluation of prostaglandin-F alkylphosphinic acid derivatives as bone anabolic agents for the treatment of osteoporosis” (J Med Chem, 2001).

Assay [1] has as its system Rattus norvegicus. Put plainly: Bone formation rate/tissue volume (%/year)bone Histomorphometrically after a dose of 1000 ug/kg in proximal tibial metaphysis. Type of assay: functional. Particulars: at 1000 µg/kg.
Assay [2] deals with T1, Prostaglandin E2 receptor EP3 subtype (Homo sapiens, UniProt P43115).
T1 sequence (P43115 whole entry): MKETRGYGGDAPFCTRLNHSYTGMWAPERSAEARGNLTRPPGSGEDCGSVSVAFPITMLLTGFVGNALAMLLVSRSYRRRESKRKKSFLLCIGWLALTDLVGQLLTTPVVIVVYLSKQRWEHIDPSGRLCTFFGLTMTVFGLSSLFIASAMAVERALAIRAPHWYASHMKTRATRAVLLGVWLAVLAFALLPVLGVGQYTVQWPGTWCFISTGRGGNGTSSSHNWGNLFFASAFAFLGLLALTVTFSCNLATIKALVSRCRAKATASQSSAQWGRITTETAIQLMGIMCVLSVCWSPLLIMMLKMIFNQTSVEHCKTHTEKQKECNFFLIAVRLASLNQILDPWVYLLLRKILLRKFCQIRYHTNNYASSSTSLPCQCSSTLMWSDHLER
Put plainly: In vitro binding at EP3 human prostaglandin receptor using [3H]PGE-2 as radioligand. The gist of the method:
(§1)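 Receptors stably expressed in CHO cells, collected 4-5 days after seeding. Membranes made by lysis (Tris, EDTA, protease inhibitors) and 100000g pellet, then resuspended at 1 mg protein/mL in TME. Radioligands at 5 nM: [3H]PGE2 for EP2/EP3/EP4, [3H]Iloprost for IP, [3H]SQ-29548 for TP. Competition binding with filtration and counting.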

Assay [3] has as its system Rattus norvegicus. In words: Bone Volume /Tissue Volume (%)measured Histomorphometrically after a dose of 30 ug/kg in proximal tibial metaphysis. It is filed as functional. Particulars: at 30 µg/kg.
Assay [4] relates to Rattus norvegicus. Put plainly: Mineralizing surface/bone surface(%) measured Histomorphometrically after a dose of 3000 ug/kg in proximal tibial metaphysis. Type of assay: functional. Summed up: (§2)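 Ovariectomized six-month-old rats, 6-8 per group, were dosed subcutaneously once daily at 0.01–3.0 mg/kg for 60 days, starting 60 days after surgery. Vehicle was acetate-buffered saline, methylcellulose and polyoxyethylenesorbitan monooleate. Labels were xylenol orange 90 mg/kg pretreatment and calcein 10 mg/kg at 14 and 4 days before necropsy. Histomorphometry covered the proximal tibial metaphysis, 1–4 mm distal to the growth plate–metaphyseal junction. ANOVA/LSD versus vehicle.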

The test system of assay [5] is Rattus norvegicus. In words: Trabecular thickness […] measured Histomorphometrically after a dose of 3000 ug/kg in proximal tibial metaphysis. It is filed as functional, Trabecula. The gist of the method:
(§3)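 Six-month-old rats were ovariectomized, and 60 days later daily subcutaneous dosing began for 60 days, with vehicle of acetate-buffered saline, methylcellulose and polysorbate. Xylenol orange (90 mg/kg) labelled bone pre-treatment and calcein (10 mg/kg) 14 and 4 days pre-sacrifice. Histomorphometry covered the proximal tibial metaphysis 1-4 mm distal to the growth plate-metaphyseal junction. Groups were 6-8 rats, compared by ANOVA/LSD vs vehicle.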

Assay [6] deals with T2, Prostaglandin D2 receptor (Homo sapiens, UniProt Q13258).
T2 sequence (Q13258 whole entry): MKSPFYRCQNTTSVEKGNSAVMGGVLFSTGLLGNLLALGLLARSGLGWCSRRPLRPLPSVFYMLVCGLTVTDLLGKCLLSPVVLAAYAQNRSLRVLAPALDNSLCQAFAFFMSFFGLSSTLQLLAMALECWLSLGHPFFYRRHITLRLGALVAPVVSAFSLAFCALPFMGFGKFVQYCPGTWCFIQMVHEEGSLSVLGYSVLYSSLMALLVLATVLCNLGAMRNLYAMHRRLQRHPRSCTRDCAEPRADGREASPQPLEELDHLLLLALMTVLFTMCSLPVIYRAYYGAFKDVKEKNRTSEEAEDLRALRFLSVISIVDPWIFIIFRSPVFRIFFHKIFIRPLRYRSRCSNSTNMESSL
Put plainly: In vitro binding at DP human prostaglandin receptor using [3H]- PGD-2 as radioligand. Summed up: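 hDP stably expressed in HEK-293 cells, collected 4-5 days after seeding. Membranes made by lysis and 100000g spin, then taken up at 1 mg protein/mL in TME buffer at pH 7.4. Competition binding used 5 nM [3H]PGD2, read by filtration and scintillation counting.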

For assay [7], the system named is Rattus norvegicus. In words: Mineral apposition rate ([…])bone measured Histomorphometrically after a dose of 300 ug/kg in proximal tibial metaphysis. Type of assay: functional. Summed up:
as §2

The subject of assay [8] is Rattus norvegicus. Put plainly: Trabecular thickness […] measured Histomorphometrically after a dose of 10 ug/kg in proximal tibial metaphysis. Type of assay: functional, Trabecula. Summed up: as §3
In assay [9] the test system is Rattus norvegicus. Put plainly: Marrow area (mm) measured Histomorphometrically after a dose of 300 ug/kg in tibial diaphysis. Type of assay: functional. The gist of the method: (§4)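 Six-month-old rats, bilaterally ovariectomized, 6-8 per group, on natural chow. After 60 days they received once-daily subcutaneous dosing for 60 days at 0.01–3.0 mg/kg. Vehicle was acetate-buffered saline with methylcellulose and polyoxyethylenesorbitan monooleate. Labels were xylenol orange 90 mg/kg before treatment and calcein 10 mg/kg 14 and 4 days before sacrifice. Tibial histomorphometry was read under fluorescent light, with ANOVA/LSD versus vehicle.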

Assay [10] concerns Rattus norvegicus. Put plainly: Mineral apposition rate ([…])bone measured Histomorphometrically after a dose of 1000 ug/kg in proximal tibial metaphysis. It is filed as functional. The gist of the method:
as §2

For assay [11], the system named is Rattus norvegicus. In words: Endosteal mineralizing surface Histomorphometrically after a dose of 10 ug/kg in tibial diaphysis. It is filed as functional. The gist of the method:
as §4

Assay [12] concerns Rattus norvegicus. In words: Bone formation rate/bone volume (%/year)bone measured Histomorphometrically after a dose of 30 ug/kg in proximal tibial metaphysis. Type of assay: functional. Particulars: at 30 µg/kg.
Assay [13] has as its target Prostacyclin receptor (Homo sapiens, UniProt P43119). In words: In vitro binding at prostanoid IP receptor using [3H]iloprost as radioligand. Summed up: as §1
Assay [14] has as its system Rattus norvegicus. Put plainly: Bone Volume /Tissue Volume (%)measured using micro Computed Tomography(CT) after a dose of 1000 ug/kg in Vertebral Bone. It is filed as functional. Particulars: at 1000 µg/kg.
Assay [15] concerns Rattus norvegicus. Put plainly: Mineral apposition rate ([…])bone measured Histomorphometrically after a dose of 300 ug/kg in tibial diaphysis. Type of assay: functional. Summed up: as §4
The test system of assay [16] is Rattus norvegicus. Put plainly: Periosteal mineralizing surface (%) measured Histomorphometrically after a dose of 300 ug/kg in tibial diaphysis. It is filed as functional. Summed up: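 Rats on natural chow (1.46% Ca) were bilaterally ovariectomized at 6 months and left untreated for 60 days. They then received once-daily subcutaneous doses for 60 days, with vehicle of acetate-buffered saline, methylcellulose and polysorbate. Xylenol orange (90 mg/kg) was given before treatment and calcein (10 mg/kg) 14 and 4 days before sacrifice. Tibiae were analysed by fluorescent histomorphometry, 6-8 rats/group, ANOVA/LSD vs vehicle.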

For assay [17], the system named is Rattus norvegicus. In words: Bone formation rate/tissue volume (%/year) bone measured histomorphometrically after a dose of 100 ug/kg in proximal tibial metaphysis. It is filed as functional. Particulars: at 100 µg/kg.
Assay [18] relates to Rattus norvegicus. Put plainly: Derived trabecular no […]measured using micro Computed Tomography(CT) after a dose of 10 ug/kg in Vertebral Bone. It is filed as functional, Trabecula. Summed up:
(§5)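 Micro-CT of the fifth lumbar vertebra, measuring cancellous bone volume and architecture. Rats were 6 months old, OVX 60 days before treatment, then dosed daily for 60 days. Test-agent doses were 10–3000 µg/kg, given as a once-daily subcutaneous injection; 6 mg/kg/day was given to the positive-control group. Groups were compared with vehicle by ANOVA plus LSD test.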

Assay [19] has as its system Rattus norvegicus. Put plainly: Derived trabecular no […]measured using micro Computed Tomography(CT) after a dose of 100 ug/kg in Vertebral Bone. Type of assay: functional, Trabecula. The gist of the method: as §5
Assay [20] relates to Rattus norvegicus. Put plainly: Marrow area (mm) measured Histomorphometrically after a dose of 3000 ug/kg in tibial diaphysis. It is filed as functional. Summed up: as §4

Some results are limits rather than exact numbers.

Chain of Prostacyclin receptor (P43119 whole entry): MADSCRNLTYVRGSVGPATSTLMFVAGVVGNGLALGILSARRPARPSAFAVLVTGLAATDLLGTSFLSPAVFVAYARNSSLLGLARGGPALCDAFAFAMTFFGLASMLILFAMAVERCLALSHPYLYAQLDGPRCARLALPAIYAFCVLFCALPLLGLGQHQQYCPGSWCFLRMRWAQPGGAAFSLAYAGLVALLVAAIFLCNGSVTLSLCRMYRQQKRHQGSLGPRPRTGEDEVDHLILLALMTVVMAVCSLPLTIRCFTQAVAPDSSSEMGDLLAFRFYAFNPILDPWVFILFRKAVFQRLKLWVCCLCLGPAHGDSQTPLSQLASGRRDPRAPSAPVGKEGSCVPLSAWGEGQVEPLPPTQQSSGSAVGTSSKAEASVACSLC

The IC50 is the concentration needed to halve the response being measured. Turning to `CP(=O)(O)CCC/C=C\C[C@@H]1[C@@H](/C=C/[C@@H](O)COc2ccccc2)[C@H](O)C[C@@H]1O`, the Activity amounted to 23.44% in assay [1]; 3.63% in [3]; 23.66% in [4]; 495.65% in assay [12]; 36.98% in [14]; 18.23% in [17]. In addition, the IC50 in assay [2], in [6] and in [13] was more than 10 µM in each case. Further, the Trabecular thickness came out at 55.8 µm in assay [5] and 35.7 µm in assay [8]. Besides, the results for the Mineral apposition rate in [7], in [10] and in assay [15] were 0.98 µm/day, 1.06 µm/day and 0.53 µm/day, respectively. The Marrow area turned out to be 0.89 mm in assay [9] and 0.74 mm in [20]. Also, the Endosteal mineralizing surface in assay [11] is 46.62%. The Periosteal mineralizing surface in [16] stood at 9.56%. Besides, the figures for the Derived trabecular number in assay [18] and in assay [19] were 4.26 mm-1 and 4.83 mm-1, respectively.
